Reference: ChEMBL document CHEMBL1154076, “New furanoflavanoids, intestinal alpha-glucosidase inhibitory and free-radical (DPPH) scavenging, activity from antihyperglycemic root extract of Derris indica (Lam.)” (Bioorg Med Chem, 2009)
Calls of active or inactive are those of the source. No cut-off for these calls is given here.

Columns and labels:
[1] = Inhibition of rat alpha-glucosidase assessed as p-nitrophenol release at 50 ug/ml
Outline: (§1)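 Crude enzyme is the sonicated supernatant of rat intestinal acetone powder in normal saline (100:1 w/v). Sample (5 mg/mL DMSO stock) in 100 mM phosphate buffer, pH 6.8, is preincubated 5 min with enzyme. p-Nitrophenyl-α-D-glucopyranoside (5 mM solution) is added, and p-nitrophenol is read at 405 nm after 5 min. Blanks omit substrate; the control is DMSO. Inhibition % = (1 − B/A) × 100. IC50 is taken by log regression over ≥5 dilutions. n = 3.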

[2] = system: Radical scavenging activity; assay: Antioxidant activity against DPPH radical assessed as concentration required for 50% scavenging activity; type: functional
Outline: (§2)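 DPPH (0.5 mM solution in absolute ethanol) is mixed with test sample (1 mg/mL DMSO stock) in 0.1 M Tris-HCl, pH 7.4. The mixture is shaken, kept in the dark for 30 min, and read at 517 nm. Scavenging % = (1 − B/A) × 100 versus a no-sample control. SC50 comes from logarithmic regression over at least five dilutions. n = 3.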

[3] = system: Radical scavenging activity; assay: Antioxidant activity assessed as DPPH radical scavenging activity; type: functional; outline: as §2
Rattus norvegicus = organism: Rattus norvegicus; assay: Inhibition of rat alpha-glucosidase assessed as p-nitrophenol release; outline: as §1

Inhibition [1]	Activity (Rattus norvegicus)	Compound	Activity [2]	Scavenging [3]	SC50 [3]
37.9%	–	O=c1c(O)c(-c2ccc(O)c(O)c2)oc2c1ccc1occc12	21 µM	64.9%	–
25.6%	335 µM	O=c1cc(-c2ccc(O)c(O)c2)oc2c1ccc1occc12	84.6 µM	55.1%	–
36%	–	COc1c(-c2ccc3c(c2)OCO3)oc2cc(O)ccc2c1=O	39 µM	68.3%	–
4.4%	–	COc1ccc(-c2cc(=O)c3c(O)cc(OC)cc3o2)cc1 [APIGENIN DIMETHYLETHER]	–	–	inactive
29.7%	–	COc1c(C(=O)/C=C(\O)c2ccc3c(c2)OCO3)ccc2occc12 [OVALITENONE]	–	–	inactive
36.5%	–	COc1c2ccoc2cc2oc(-c3ccccc3)cc(=O)c12 [PINNATIN]	–	–	inactive
22.8%	–	COc1c(-c2ccc3c(c2)OCO3)oc2c3c(ccc2c1=O)OC(C)(C)C=C3 [PONGACHROMENE]	–	–	inactive
8.6%	–	O=c1cc(-c2ccc3c(c2)OCO3)oc2c1ccc1occc12 [PONGAGLABRONE]	–	–	inactive
58.2%	104 µM	COc1c(C(=O)/C=C(\O)c2ccccc2)ccc2occc12 [PONGAMOL]	–	11.2%	–
28.7%	–	COc1cc(O)c2c(=O)cc(-c3ccccc3)oc2c1 [TECHTOCHRYSIN]	–	–	inactive

Compound	Inhibition [1]	Activity (Rattus norvegicus)	Activity [2]	Scavenging [3]	SC50 [3]
COc1ccc2c(=O)c(OC)c(-c3ccc(OC)c(OC)c3)oc2c1 [FISETIN TETRAMETHYL ETHER]	19.7%	–	–	–	inactive
COc1c(-c2ccccc2)oc2c(ccc3occc32)c1=O [KARANJIN]	26.3%	–	–	–	inactive
O=C(O)c1ccc2c(c1)OCO2 [PIPERONYLIC ACID]	18.4%	–	–	2.4%	–
COc1c(-c2ccc3c(c2)OCO3)oc2c(ccc3occc32)c1=O [PONGAPIN]	21.4%	–	–	–	inactive
